Screens: PubChem BioAssay, several laboratories
In the library only some 3% were active in any assay of this set; here they are far more common.
HNF4A DNA FP: change in binding of human HNF4 alpha to DNA. HNF4a-FITC DNA binding, fluorescence polarization, 1 h. P41235. 0.3% of 360,000 active. activity change, % at 10 µM. AID 1224865; in the data active means activity change above about 30%, passing the limit was not always enough
Target sequence (P41235 whole entry, looked up): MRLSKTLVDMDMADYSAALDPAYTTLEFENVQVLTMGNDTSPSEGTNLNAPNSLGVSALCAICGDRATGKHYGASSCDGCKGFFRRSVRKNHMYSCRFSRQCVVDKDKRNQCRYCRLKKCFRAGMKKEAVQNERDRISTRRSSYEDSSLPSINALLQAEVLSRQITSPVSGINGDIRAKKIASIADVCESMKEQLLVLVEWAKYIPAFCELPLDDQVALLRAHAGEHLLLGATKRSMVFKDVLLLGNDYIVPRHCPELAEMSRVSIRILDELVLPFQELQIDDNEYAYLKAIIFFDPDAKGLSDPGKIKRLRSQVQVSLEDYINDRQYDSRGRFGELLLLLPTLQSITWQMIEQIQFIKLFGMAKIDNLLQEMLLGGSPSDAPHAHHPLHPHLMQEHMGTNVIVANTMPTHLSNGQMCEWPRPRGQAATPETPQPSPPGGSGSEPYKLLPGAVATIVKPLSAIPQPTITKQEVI
H9c2 protect: modulators protecting cardiomyocytes from myocardial damage; H9c2 cardiomyocytes, H2O2 injury protection, ATPLite, 2 h; protection from H2O2 cell death, % at 20 µM; 0.63% of 360,000 active;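 active means compounds giving at least 50% protection of heart cells from peroxide-induced death in the single-dose screen, raw or plate-pattern-corrected value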;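 further: 0% = DMSO wells with peroxide and 100% = DMSO wells without peroxide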
Myeloid diff MLP: promotes myeloid progenitor differentiation | ER-HoxA9 myeloid progenitors, lysozyme-GFP differentiation, flow cytometry | calls only at 10 µM | 1% of 360,000 active;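 active means normalized GFP-positive differentiation at or above the plate's own cutoff, the solvent-only control mean plus 3 SD; inconclusive means no clear call, values can overlap the other calls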;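 further: cells exposed to compound for four days before flow analysis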
SENP1 FRET inh: blocks the human SENP1 SUMO protease catalytic domain; Q9P0U3; recombinant SENP1 catalytic domain, CyPet-SUMO1-YPet FRET cleavage; inhibition, % at 10 µM; 0.21% of 360,000 active; AID 624204;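 active means inhibition at least 30% at 10 µM, raw YFP signal under a set limit, fluorescence ratio 0.5 to 1.5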;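 further: 0% = enzyme with DMSO and 100% = no enzyme wells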
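Controls: no-enzyme wells low, DMSO-plus-enzyme wells high control. Test system: human recombinant His6-tagged SENP1 catalytic domain enzyme. Reagent: SFCypet-SUMO1-SFYpet FRET protein substrate, 25 nM final. Doses: one dose per compound, 10 µM, 0.5% DMSO. Detection: FRET, CFP and YFP emission. Timing: 50 min reaction at room temperature.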
DSG3 Ab inh: blocks pemphigus antibody binding to human desmoglein-3; P32926; DSG3-coupled beads, scFv-anti-DSG3-GFP binding, flow cytometry; active compounds read low; binding (percent of control), % at 10 µM; 0.48% of 310,000 active; AID 588358;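 active means binding more than 3 SD below its plate's average and above zero; inconclusive means below that plate limit but binding exactly zero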;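 further: hits lower antibody fragment binding to DSG3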
Exocytosis inh: blocks lytic granule exocytosis | 0.66% of 360,000 active | TALL-104 LAMP-1 surface exposure, flow cytometry; cells stimulated with thapsigargin and PMA | inhibition, % at 10 µM;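 active means inhibition above about 55%, limit read from the data; inconclusive means no clear call, values can overlap the other calls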
Exocytosis CP01: blocks lytic granule exocytosis. TALL-104 cells, LAMP-1 externalization, flow cytometry; stimulated with PMA plus thapsigargin. 11% of 1,500 active. AID 651954. shares compounds with Exocytosis inh. inhibition, % at 10 µM; in the data active means inhibition above about 60%;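 further: 0% = stimulated vehicle wells and 100% = unstimulated wells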
Numbers without * were called inactive; i = inactive; ? = inconclusive; nt = not tested or not shown; + = active, no number; ! = a repeat was not active.

SMILES	HNF4A DNA FP	H9c2 protect	Myeloid diff MLP	SENP1 FRET inh	DSG3 Ab inh	Exocytosis inh	Exocytosis CP01
O=C(c1cccc(C(F)(F)F)c1)N1CCC(=O)N(C(CO)Cc2ccccc2)CC1 (centres undefined)	-1.5	11.7	i	-1.7	100.1	80.4*	-4.8
O=C1NCCN(C(=O)CCc2nnc(-c3ccsc3)o2)C1c1ccc(F)cc1 (centres undefined)	-7.1	-0.2	i	0.1	97.8	-3.2	nt
Clc1ccc(-c2c(C3=NCCCN3)nnn2-c2ccc(Cl)cc2)cc1	2.5	1.0	i	-0.9	92.7	56.2*	-2.8
COc1cccc(CNCCc2c[nH]c3ccccc23)c1OCc1ccccc1	-1.0	-11.9	nt	0.4	nt	64.7*	27.9
CCOc1cc(C2NC(=O)CCC2[N+](=O)[O-])cc(Br)c1OC (centres undefined)	3.5	5.3	i	1.6	98.8	-4.0	nt
Cc1ccc(C)c(N2CCN(C(=O)c3ccc(CS(=O)Cc4cccc(Cl)c4)o3)CC2)c1 (centres undefined)	-0.9	6.9	i	-0.7	103.8	57.7*	-4.7
COc1ccc(CN(C)C(=O)C2CSC3(C)CCC(=O)N23)cc1OC (centres undefined)	1.0	-1.0	i	-1.4	106.0	0.5	nt
Cc1ccnc(Nc2nc(-c3ccc(O)c(O)c3)cs2)c1	-2.3	59.9*	i	1.1	122.3	71.8*	-12.4
Cc1ccc(/C=C(\C#N)C(=O)NC(C)c2ccccc2)o1 (centres undefined)	0.2	-2.6	i	-13.5	101.1	2.5	nt
CCOC(=O)c1c(CN2CCN(C)CC2)n(-c2ccccc2)c2cc(Br)c(O)cc12	1.9	-17.7	i	0.5	101.5	59.0*	-6.3
COc1ccc(OC)c(Nc2nc(C3CC3)nc3c2nnn3Cc2ccccc2)c1	3.9	-2.5	i	-2.4	100.7	60.1*	-5.2
CC(C)n1c(SCC(=O)Nc2ccc(N3CCOCC3)cc2)nnc1-c1ccco1	0.5	0.3	i	-1.9	103.1	-0.3	nt
CCC(C(=O)NCc1ccccc1)n1c(CSCCOc2ccccc2)nc2ccccc21 (centres undefined)	3.9	nt	i	0.0	nt	16.0	nt
O=C(NCc1ccc(Cl)cc1)N1CCN(C(=O)c2ccccc2)CC1	4.6	-2.9	i	0.7	107.1	0.3	nt
COc1ccc(C(C(=O)NC2CCCC2)N(Cc2cccnc2)C(=O)c2snc(C(N)=O)c2N)cc1OC (centres undefined)	0.4	-0.4	i	1.8	104.0	17.3	nt
C#CCOCCOCCOCCNc1nc(N2CCN(C(=O)CCCCCCCCCCNC(=O)[C@H](CCCCN)n3cc(CCCC(=O)O)nn3)CC2)nc(N2CCN(C(=O)CCCCCCCCCCNC(=O)[C@@H]([C@H](C)O)n3cc(C)nn3)CC2)n1	4.1	-0.5	i	-1.1	101.0	11.9	nt
CCOC(=O)c1c(-c2ccccc2)csc1NC(=O)c1cccc(N2C(=O)CCC2=O)c1	-0.2	7.1	i	-1.9	95.4	86.1*	0.0
CCCN1CCC(NCc2cn(C)nc2-c2ccc(Oc3ccccc3)cc2)CC1	2.9	-8.4	i	-0.1	104.2	76.6*	17.0
O=c1c(Cl)c2oc3ccccc3nc-2c2ccccc12	-11.2	-18.3	+	64.3	110.7	101.7*	77.0*
Cn1c(=O)c2c(nc(N3CCN(c4ccccc4)CC3)n2CCCc2ccccc2)n(C)c1=O	0.7	28.1	i	0.3	103.4	74.1*	-3.4
CC(NC(=O)COC(=O)CCc1nc2ccccc2c(=O)[nH]1)c1ccccc1 (centres undefined)	-2.5	35.0	i	-9.9	93.1	1.1	nt
Clc1nnc(Cl)c2c1ncn2Cc1ccccc1	2.6	3.8	i	2.4	93.3	-10.2	nt
Cc1nn(-c2ccc(C(=O)N3CCN(S(=O)(=O)c4ccccc4C(F)(F)F)CC3)cc2)c(C)c1Cl	3.9	-9.7	i	0.0	nt	-3.6	nt
COc1ccc(CN2CCNC(=O)C2CC(=O)N2CCCO2)c(OC)c1 (centres undefined)	0.4	-1.3	i	-1.8	96.7	1.1	nt
CCOC(=O)c1cc(-c2cccc([N+](=O)[O-])c2)on1	0.7	-18.9	i	1.6	123.2	66.0*	-8.6
SMILES	HNF4A DNA FP	H9c2 protect	Myeloid diff MLP	SENP1 FRET inh	DSG3 Ab inh	Exocytosis inh	Exocytosis CP01
Nc1nc2ccccc2cc1C(=O)NCc1cccs1	3.5	nt	i	-23.0	nt	-4.0	nt
COc1ccc(/C=C/c2onc(C)c2S(=O)(=O)N2CCC(C(=O)N3CCC(C)CC3)CC2)cc1	0.5	-0.4	?	-0.1	101.7	76.1*	-14.3
CC(C)Oc1ccc(C(=O)CCN2CCOCC2)cc1	2.5	2.3	i	0.6	116.9	58.6*	-11.2
CN(C)C(=O)c1ccc(NC(=O)CN2C(=O)NC3(CCCc4ccccc43)C2=O)cc1 (centres undefined)	-0.4	2.8	i	1.1	105.5	0.8	nt
O=C(COC(=O)CC1CC2CCC1C2)NCc1ccc(Cl)cc1 (centres undefined)	2.7	1.7	i	0.6	91.8	63.2*	-4.9
CCN(c1ccc(OC)cc1)S(=O)(=O)c1ccc(-c2cc(C)no2)s1	2.9	-9.9	i	1.6	111.0	74.6*	-4.7
Cc1cccc(-c2ccc3ncnc(NCc4cccnc4)c3c2)c1	4.8	-1.9	i	-7.7	100.0	3.8	nt
NC(CCc1ccccc1)c1csc(NC(=O)Nc2cccc(Cl)c2)n1 (centres undefined)	0.7	-25.1	i	-1.8	nt	57.2*	10.0
CCOc1ccccc1CNC(=O)Cn1ccc2cc(S(=O)(=O)N3CCCCCC3)ccc21	1.6	-12.6	?	2.5	103.1	2.3	nt
OC(CN1C2=NCCN2c2ccccc21)c1ccccc1 (centres undefined)	-0.7	10.5	i	0.6	103.3	-0.1	nt
CCCOc1ccc(C(=O)CCN2CCN(C(=O)OCC)CC2)cc1	-1.1	-0.2	i	-0.2	nt	60.5*	-13.5
CC(NC(=O)C(C)N1c2cccc3cccc(c23)S1(=O)=O)c1ccccc1 (centres undefined)	-1.0	-11.2	?	-1.2	106.1	81.9*	-6.4
CCCc1cnc(Nc2nc(C(N)Cc3ccc(OC)cc3)cs2)nc1 (centres undefined)	-1.2	-1.1	i	3.0	nt	0.8	nt
Cn1ncc(Br)c1NC(=O)Nc1ccccc1	-0.8	-4.0	i	1.0	86.5	-3.5	nt
Cc1cc(O)c(C(C)C)cc1N=Nc1ccccc1C(=O)O	18.8	-6.8	i	26.0	91.2	11.6	nt
CCOc1ccc(-c2cnc(NCc3cccc4ccccc34)n2CCOC)cc1	-1.8	-11.8	i	-4.2	114.6	111.1*	0.8
Cc1ccc(C(=O)NCCN2CCOCC2)c(Cl)c1	1.7	0.5	+	-0.8	206.9	55.7*	-13.2
O=C(CCCc1ccccc1)Nc1ccnn1C1CCN(Cc2ccccc2)CC1	0.0	0.5	?	-0.7	109.2	63.9*	-4.7
